Drawing on ChEMBL document CHEMBL1158964, “Isolation and cytotoxicity of two new flavonoids from Chrysosplenium grayanum and related flavonols” (1991), this text covers EC50 for 10 compounds.

≈ marks a conversion by molar mass, not a printed value. A value given as a limit tells only on which side of the number the result lay.

This assay deals with KB. Briefly: Cytotoxicity against human KB cells after 72 hrs. The note with it: read-out: ED50 (the source's name). In kind it is functional. The procedure, abridged: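 KB cells kept in MEM with 5% fetal calf serum; assay run largely per NCI guidelines in 24-well plates in a CO₂ incubator. Cells assayed after 72 h by a literature procedure. ED₅₀ estimated from semi-log plots of sample concentration (μg/ml) against percent viable cells; three determinations.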
With `COc1cc(O)c2c(=O)c(OC)c(-c3ccc(OC)c(OC)c3)oc2c1` [RETUSIN], the EC50 was more than 25 µg/mL.
For `COc1cc(-c2oc3cc(OC)c(OC)c(O)c3c(=O)c2OC)ccc1O` [CHRYSOSPLENOL B] the value was 7.42 µg/mL (≈ 19.8 µM); for `COc1cc(O)c2c(=O)c(OC)c(-c3cc(O)c(OC)cc3O)oc2c1` [OXYAYANIN A], 1.99 µg/mL (≈ 5.52 µM).
Turning to `COC(=O)c1cc(O)c(OC)c(O)c1`, the EC50 turned out to be 8.62 µg/mL (≈ 43.5 µM).
`COc1cc(O)c(-c2oc3cc(OC)c(OC)c(O)c3c(=O)c2OC)cc1OC` [BRICKELLIN]: the EC50 is more than 25 µg/mL.
`COc1cc2oc(-c3ccc(O)c(O)c3)c(OC)c(=O)c2c(O)c1OC` [CHRYSOSPLENOL D]: the EC50 turned out to be 13.9 µg/mL (≈ 38.7 µM).
On to `COc1cc(O)c2c(=O)c(OC)c(-c3cc(OC)c(O)cc3O)oc2c1` [CHRYSOSPLENOL F], for which the EC50 was more than 25 µg/mL.
For `COc1cc(O)c2c(=O)c(OC)c(-c3cc(O)c(OC)cc3OC)oc2c1` [CHRYSOSPLENOL G] the value was 8.61 µg/mL (≈ 23 µM).
`COc1cc(-c2oc3cc(OC)c(O)c(O)c3c(=O)c2OC)ccc1O` [CHRYSOSPLENOL C]: the EC50 was 11.2 µg/mL (≈ 31.1 µM).
As for `COc1cc(O)c2c(=O)c(OC)c(-c3cc(OC)c(OC)cc3O)oc2c1` [CHRYSOSPLENOL E], the EC50 was more than 25 µg/mL.
